Assay outcomes: PubChem, SRMLSC
This is one part of a sample in which hits are shown more often than they occur.
PTEN del growth – PTEN-deleted cell growth suppression. HCT116 PTEN-null viability, CellTiter-Glo, 60 h; active compounds read low. viability, % at 10 µM. 140,000 compounds, 1.2% hits. AID 827;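 active = viability at or below a set limit, 4 SD under the median of all tested compounds, cut at about 3.7% in these data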;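 note: PTEN knockout HCT116 line with beta catenin targeted HCT116 as companion control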
H69AR inhibit – growth inhibitors of human H69AR lung tumor cells; H69AR lung tumor viability, ATP luminescence, 72 h; active compounds read low; 85,000 compounds, 6% hits; AID 598; viability, % at 10 µM;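 active = viability at or below 40%; inactive = viability above 40%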;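 note: multidrug resistant small cell line overexpressing MRP-1 efflux transporter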
HUVEC inhibit – human endothelial cell proliferation inhibition. HUVEC proliferation, CellTiter-Glo luminescence, 72 h; active compounds read low. viability, % at 10 µM (by protocol). 86,000 compounds, 1.1% hits. AID 648;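 active = viability at or below 30%; inactive = viability above 30%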
bCat KO growth – beta-catenin-lacking colon tumor cell growth suppression. HCT116 beta-catenin knockout viability, CellTiter-Glo, 60 h; active compounds read low. viability, % at 10 µM. 140,000 compounds, 1.5% hits;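 active = viability at or under a set limit, the compound median less 4 SD, cut at about 6% in these data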
Lung fibro prol – blocks proliferation of human lung fibroblasts. LL 47 human lung fibroblast viability, ATP luminescence; active compounds read low. 85,000 compounds, 1.1% hits. viability, % at 10 µM;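 active = viability at or below 50% in the single dose screen; inactive = viability above 50%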;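 note: compound exposure lasted 72 h before the ATP readout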
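test system = LL 47 human lung fibroblasts | amount = 1,150 fibroblasts seeded per well | medium = 15% FBS in IMEM | times = overnight cell rest, 72 h compound treatment at 37 °C | measured by = CellTiter-Glo luminescence measuring cellular ATP | read-out = viability percentage against median untreated-cell control | benchmarks = cell-only wells, no compound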
Of the large screens only hits and unclear results are named; the others gave an inactive call.

N#CCCn1cc(C(=O)Nc2ccccc2Br)c(-c2ccc3c(c2)OCCO3)n1	none (no result: H69AR inhibit, HUVEC inhibit, Lung fibro prol)
Cc1nc2cc(C(=O)N3CCC4(CC3)OCCO4)ccc2n1-c1cccc(F)c1	none
CCc1nc2ccccc2c(=O)n1-c1ccc2ccccc2c1	H69AR inhibit 31
CCN(CC)c1ccc(N=Cc2c(O)n(-c3ccccc3C)c(=O)[nH]c2=O)cc1	none
CCOc1cccc(OCC)c2c(C)[n+](CC3CCCO3)c(C)c1-2 (stereo unspecified)	H69AR inhibit 32
C=CCn1c(O)c(C(C)=Nc2ccc(N(CC)CC)cc2)c(=O)[nH]c1=O	H69AR inhibit 20
C=CCn1c(O)c(C=NCCCOc2ccc(CC)cc2)c(=O)[nH]c1=S	H69AR inhibit 31
CCCCNC(=O)c1c(N)n(Cc2ccc3c(c2)OCO3)c2nc3ccccc3nc12	H69AR inhibit 5.1
CCCNC(=O)c1c(N)n(CC2CCCO2)c2nc3ccccc3nc12 (stereo unspecified)	none
COc1cc(/C=C/C(=O)c2c(O)n(CCc3ccccc3)c(=O)[nH]c2=O)ccc1O	none (no result: H69AR inhibit, HUVEC inhibit, Lung fibro prol)
CCCOC(=O)c1c(N)n(Cc2cccs2)c2nc3ccccc3nc12	none
CCN(CC)c1ccc(N=Cc2c(O)n(Cc3ccccc3)c(=O)[nH]c2=O)cc1	H69AR inhibit 17
Cc1[nH]c2c(Cl)cccc2c1CCN	H69AR inhibit 22 (no result: PTEN del growth, bCat KO growth)
COc1ccc(C(Nc2ccccc2)P(=O)(Oc2ccccc2)Oc2ccccc2)cc1 (stereo unspecified)	none (no result: H69AR inhibit, HUVEC inhibit, Lung fibro prol)
CC(=Nc1ccc2c(c1)CCC2)c1c(O)n(C2CCCCC2)c(=O)[nH]c1=O	Lung fibro prol 37
CCCCn1c(O)c(C(C)=NCCc2ccccc2)c(=O)[nH]c1=O	none
Brc1ccc2c(c1)C(OC1CN3CCC1CC3)c1ccccc1CS2 (stereo unspecified)	PTEN del growth 2.9, bCat KO growth 6.0 (no result: H69AR inhibit, HUVEC inhibit, Lung fibro prol)
C[C@H]1CCCC(=O)CCC/C=C/c2cc(O)cc(O)c2C(=O)O1	H69AR inhibit 36
CCCCn1c(O)c(C(CC)=Nc2ccc(OC)cc2OC)c(=O)[nH]c1=O	H69AR inhibit 34
CCCCCCCSc1cc(OC)c(CCNC)cc1OC	PTEN del growth 1.6, bCat KO growth 1.5 (no result: H69AR inhibit, HUVEC inhibit, Lung fibro prol)
CCCCCn1c(N)c(C(=O)NCCN2CCOCC2)c2nc3ccccc3nc21	H69AR inhibit 30
CCOC(=O)c1c(NC(=O)c2c(N)n(CCCOC)c3nc4ccccc4nc23)sc2c1CCCC2	H69AR inhibit 11, bCat KO growth 4.0
O=S(=O)(c1ccccc1)N1CC1c1ccccc1 (stereo unspecified)	none (no result: H69AR inhibit, HUVEC inhibit, Lung fibro prol)
O=c1c2ccccc2nc(-c2ccc(Cl)cc2Cl)n1-c1nccs1	none (no result: H69AR inhibit, HUVEC inhibit, Lung fibro prol)
CN(Cc1ccccc1)C(=C(Cl)Cl)/C(=C1/NCCN1Cc1ccc(Cl)nc1)[N+](=O)[O-]	none
O=P(NS(=O)(=O)c1ccc(Br)cc1)(Oc1ccccc1)Oc1ccccc1	none
C[N+]1(CC(COCc2ccccc2)OC(=O)Cc2ccccc2)CCOCC1 (stereo unspecified)	none (no result: H69AR inhibit, HUVEC inhibit, Lung fibro prol)
CCOc1ccc(-n2c(O)c(C=Nc3ccc(N(CC)CC)cc3)c(=O)[nH]c2=O)cc1	none
CCOC(=O)C1=C(NC(=S)NC(=O)c2ccccc2)c2ccccc2CC12CCCC2	none (no result: H69AR inhibit, HUVEC inhibit, Lung fibro prol)
Cc1ccc(Cn2cc(C=O)c(-c3ccc(C)cc3)n2)cc1	none (no result: H69AR inhibit, HUVEC inhibit, Lung fibro prol)
CCCCN1C(=O)C(C2c3ccccc3C(=O)N2Cc2ccccc2)C(=O)NC1=S (stereo unspecified)	none
CCCCCn1c(N)c(C(=O)NCc2cccs2)c2nc3ccccc3nc21	H69AR inhibit 32
COc1ccc(OC)c2c1CCC1NCCOC21 (stereo unspecified)	none (no result: H69AR inhibit, HUVEC inhibit, Lung fibro prol)
O=C(NCCCN1CCOCC1)C(Cl)(Cl)Cl	none (no result: H69AR inhibit, HUVEC inhibit, Lung fibro prol)
CCOc1ccccc1-n1c(O)c(C=Nc2ccc(N(CC)CC)cc2)c(=O)[nH]c1=O	H69AR inhibit 19
COc1ccc2c(c1)c(C(=O)CN1CCC3(CC1)OCCO3)c(C)n2Cc1ccccc1	none
CCCCn1c(O)c(C(C)=NC(C)c2ccccc2)c(=O)[nH]c1=O (stereo unspecified)	H69AR inhibit 28
O=C1CN=C(c2cccs2)c2c(sc3c2CCCC3)N1	H69AR inhibit 21
Nc1cc(Cl)c2nonc2c1[N+](=O)[O-]	PTEN del growth 2.2, bCat KO growth 4.9 (no result: H69AR inhibit, HUVEC inhibit, Lung fibro prol)
CCOCCCn1c(N)c(C(=O)Nc2sc3c(c2C(=O)OC)CCCC3)c2nc3ccccc3nc21	none (no result: H69AR inhibit, HUVEC inhibit, Lung fibro prol)
CCCCc1nc(N2CCNCC2)c(C#N)c2c1CSC(C)(C)C2	PTEN del growth 1.9, bCat KO growth 1.7 (no result: H69AR inhibit, HUVEC inhibit, Lung fibro prol)
CCOC(=O)C1=C(N)Oc2cc(C)oc(=O)c2C12C(=O)N1c3c(cccc32)C(C)=CC1(C)C (stereo unspecified)	none
O=C(c1ccc2c(c1)ncn2C1CCCCCC1)N1CCC2(CC1)OCCO2	H69AR inhibit 28
CCCCn1c(N)c(C(=O)NCc2cccs2)c2nc3ccccc3nc21	H69AR inhibit 35
CCOC(=O)C1=C(N)Oc2cc(C)oc(=O)c2C12C(=O)N1c3c(cc(OC)cc32)C(C)=CC1(C)C (stereo unspecified)	H69AR inhibit 31
CN1CCC(N(C)c2nc(-c3ccccc3)nc3ccccc23)CC1	H69AR inhibit 27
N#CCC(=O)NN1Cc2ccccc2C1=N	none (no result: H69AR inhibit, HUVEC inhibit, Lung fibro prol)
Cc1nn(C)cc1/C=C1/CC2C3CC=C4CC(O)CCC4(C)C3CCC2(C)C1=O (stereo unspecified)	H69AR inhibit 9.0 (no result: PTEN del growth, bCat KO growth)
N=C1c2ccccc2CN1NC(=O)c1ccc(Br)cc1	none (no result: H69AR inhibit, HUVEC inhibit, Lung fibro prol)
CC12CCC3C(CC=C4CC(O)CCC43C)C1C/C(=C\c1ccccc1F)C2=O (stereo unspecified)	none (no result: H69AR inhibit, HUVEC inhibit, Lung fibro prol)
COc1ccc(N=C2SCCCN2C)cc1	none
Nc1c(C(=O)NCCCc2ccccc2)c2nc3ccccc3nc2n1Cc1cccs1	PTEN del growth 1.9, bCat KO growth 2.9
COc1cccc(OC)c1C1=NCC(=O)Nc2c1oc1ccc(Br)cc21	H69AR inhibit 34
Nc1c(C(=O)NCc2ccco2)c2nc3ccccc3nc2n1Cc1ccccc1	none (no result: H69AR inhibit, HUVEC inhibit, Lung fibro prol)
CCCCn1c(O)c(C(CC)=NC(C)c2ccccc2)c(=O)[nH]c1=O (stereo unspecified)	H69AR inhibit 17
O=C(Nc1ccc(Cl)cc1)Nc1nccs1	H69AR inhibit 29
N#Cc1cc2c(nc1SCC(=O)Nc1cc(Cl)ccc1Cl)C1CCN2CC1	PTEN del growth 0.7, H69AR inhibit 1.8, HUVEC inhibit 5.5, bCat KO growth 1.1, Lung fibro prol 7.1
CCCCCCn1c(N)c(C(=O)NCCN2CCOCC2)c2nc3ccccc3nc21	PTEN del growth 1.4, H69AR inhibit 1.5, HUVEC inhibit 28
CCOCCCN=Cc1c(O)n(Cc2ccccc2)c(=O)[nH]c1=O	none
O=c1[nH]c(=O)n(C2CCCCCC2)c(O)c1C=NC1CCN(Cc2ccccc2)CC1	H69AR inhibit 35
Cc1cc(C)[n+](C2C3CC4CC(C3)CC2C4)o1 (stereo unspecified)	none (no result: H69AR inhibit, HUVEC inhibit, Lung fibro prol)
CCOc1cc(/C=C2/C(=O)NC(=O)N(c3ccc(CC)cc3)C2=O)ccc1OC(=O)c1cccs1	none (no result: H69AR inhibit, HUVEC inhibit, Lung fibro prol)
CCCC1(CCC)C(=O)NC(=NCc2ccccc2)NC1=O	H69AR inhibit 29
Cc1oc(C(=O)Nc2ccc(O)cc2)cc1COc1ccccc1	H69AR inhibit 29
